ChEMBL document CHEMBL3112482, “Nonclassical antifolates, part 5. Benzodiazepine analogs as a new class of DHFR inhibitors: synthesis, antitumor testing and molecular modeling study” (Eur J Med Chem, 2014)

Assays:
U-251 = test: Growth inhibition of human U251 cells at 10 uM after 48 hrs; type: functional; settings: U-251, 48 h, read-out: GI
Outline: (§1)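 NCI 60-cell-line disease-oriented human tumor panel, single-dose primary screen at 10 µM. Data given as mean-graph percent growth of treated cells, reported as percent growth inhibition (GI %).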

SNB-75 = test: Growth inhibition of human SNB75 cells at 10 uM after 48 hrs; type: functional; settings: SNB-75, 48 h, read-out: GI; outline: as §1
SNB-19 = test: Growth inhibition of human SNB19 cells at 10 uM after 48 hrs; type: functional; settings: SNB-19, 48 h, read-out: GI; outline: as §1
[1] = Growth inhibition of human SF539 cells at 10 uM after 48 hrs; type: functional; settings: SF-539, 48 h, read-out: GI; outline: as §1
SF-268 = test: Growth inhibition of human SF268 cells at 10 uM after 48 hrs; type: functional; settings: SF-268, 48 h, read-out: GI; outline: as §1
SF-295 = test: Growth inhibition of human SF295 cells at 10 uM after 48 hrs; type: functional; settings: SF-295, 48 h, read-out: GI; outline: as §1
SW-620 = test: Growth inhibition of human SW620 cells at 10 uM after 48 hrs; type: functional; settings: SW-620, 48 h, read-out: GI; outline: as §1
COLO 205 = test: Growth inhibition of human COLO205 cells at 10 uM after 48 hrs; type: functional; settings: COLO 205, 48 h, read-out: GI
Outline: (§2)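 Single-dose primary screen in the NCI 60 human tumour cell line panel, run at the NCI facility. The panel covers nine subpanels: leukaemia, non-small cell lung, colon, CNS, melanoma, ovarian, renal, prostate and breast. Read-out was percent growth of treated cells, shown as a mean graph and reported as percent growth inhibition.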

NCI-H522 = test: Growth inhibition of human NCI-H522 cells at 10 uM after 48 hrs; type: functional; settings: NCI-H522, 48 h, read-out: GI; outline: as §2
NCI-H322M = test: Growth inhibition of human NCI-H322M cells at 10 uM after 48 hrs; type: functional; settings: read-out: GI; outline: as §2
NCI-H23 = test: Growth inhibition of human NCI-H23 cells at 10 uM after 48 hrs; type: functional; settings: NCI-H23, 48 h, read-out: GI; outline: as §2
NCI-H226 = test: Growth inhibition of human NCI-H226 cells at 10 uM after 48 hrs; type: functional; settings: NCI-H226, 48 h, read-out: GI; outline: as §2
HOP-62 = test: Growth inhibition of human HOP62 cells at 10 uM after 48 hrs; type: functional; settings: HOP-62, 48 h, read-out: GI; outline: as §2
[2] = Growth inhibition of human EKVX cells at 10 uM after 48 hrs; type: functional; settings: read-out: GI; outline: as §2
A549 = test: Growth inhibition of human A549 cells at 10 uM after 48 hrs; type: functional; settings: A549, 48 h, read-out: GI; outline: as §2
SR = test: Growth inhibition of human SR cells at 10 uM after 48 hrs; type: functional; settings: read-out: GI; outline: as §1
K562 = test: Growth inhibition of human K562 cells at 10 uM after 48 hrs; type: functional; settings: K562, 48 h, read-out: GI; outline: as §2
MOLT-4 = test: Growth inhibition of human MOLT4 cells at 10 uM after 48 hrs; type: functional; settings: MOLT-4, 48 h, read-out: GI; outline: as §2
CCRF-CEM = test: Growth inhibition of human CCRF-CEM cells at 10 uM after 48 hrs; type: functional; settings: read-out: GI; outline: as §2
Dihydrofolate reductase = molecular target: T1, Dihydrofolate reductase (Bos taurus, UniProt P00376); test: Inhibition of bovine liver DHFR measured for every 1 min of 10 mins
T1 sequence (P00376 whole entry): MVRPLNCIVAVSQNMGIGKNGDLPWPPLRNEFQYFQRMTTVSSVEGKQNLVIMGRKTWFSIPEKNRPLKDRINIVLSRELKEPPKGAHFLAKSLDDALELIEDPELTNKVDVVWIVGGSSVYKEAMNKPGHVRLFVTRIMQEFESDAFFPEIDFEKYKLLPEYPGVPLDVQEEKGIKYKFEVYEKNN

T47D = test: Growth inhibition of human T47D cells at 10 uM after 48 hrs; type: functional; settings: read-out: GI; outline: as §1
[3] = Growth inhibition of human Hs 578T cells at 10 uM after 48 hrs; type: functional; settings: read-out: GI; outline: as §2
MCF7 = test: Growth inhibition of human MCF7 cells at 10 uM after 48 hrs; type: functional; settings: MCF7, 48 h, read-out: GI; outline: as §2
MDA-MB-231 = test: Growth inhibition of human MDA-MB-231 cells at 10 uM after 48 hrs; type: functional; settings: MDA-MB-231, 48 h, read-out: GI; outline: as §2
PC-3 = test: Growth inhibition of human PC3 cells at 10 uM after 48 hrs; type: functional; settings: PC-3, 48 h, read-out: GI; outline: as §2
TK-10 = test: Growth inhibition of human TK10 cells at 10 uM after 48 hrs; type: functional; settings: TK-10, 48 h, read-out: GI; outline: as §1
[4] = Growth inhibition of human UO31 cells at 10 uM after 48 hrs; type: functional; settings: UO-31, 48 h, read-out: GI; outline: as §1
CAKI-1 = test: Growth inhibition of human CAKI-1 cells at 10 uM after 48 hrs; type: functional; settings: CAKI-1, 48 h, read-out: GI; outline: as §2
[5] = Growth inhibition of human RXF393 cells at 10 uM after 48 hrs; type: functional; settings: RXF 393, 48 h, read-out: GI; outline: as §2
SK-OV-3 = test: Growth inhibition of human SKOV3 cells at 10 uM after 48 hrs; type: functional; settings: SK-OV-3, 48 h, read-out: GI; outline: as §1
[6] = Growth inhibition of human NCI-ADR-RES cells at 10 uM after 48 hrs; type: functional; settings: read-out: GI; outline: as §2
[7] = Growth inhibition of human OVCAR5 cells at 10 uM after 48 hrs; type: functional; settings: OVCAR-5, 48 h, read-out: GI; outline: as §2
[8] = Growth inhibition of human OVCAR4 cells at 10 uM after 48 hrs; type: functional; settings: OVCAR-4, 48 h, read-out: GI; outline: as §2
IGROV-1 = test: Growth inhibition of human IGROV1 cells at 10 uM after 48 hrs; type: functional; settings: IGROV-1, 48 h, read-out: GI; outline: as §2
UACC-62 = test: Growth inhibition of human UACC62 cells at 10 uM after 48 hrs; type: functional; settings: UACC-62, 48 h, read-out: GI; outline: as §1
SK-MEL-28 = test: Growth inhibition of human SK-MEL-28 cells at 10 uM after 48 hrs; type: functional; settings: SK-MEL-28, 48 h, read-out: GI; outline: as §1
SK-MEL-2 = test: Growth inhibition of human SK-MEL-2 cells at 10 uM after 48 hrs; type: functional; settings: SK-MEL-2, 48 h, read-out: GI; outline: as §1
[9] = Cytotoxicity against human prostate cancer cells at 10 uM after 48 hrs; type: functional; settings: Cancer cell lines
[10] = Cytotoxicity against human colon cancer cells at 10 uM after 48 hrs; type: functional; settings: Cancer cell lines; outline: as §2
[11] = Cytotoxicity against human leukemia cells at 10 uM after 48 hrs; type: functional; settings: Leukemia cell

SMILES: Nc1nc2c(c(-c3ccc(Br)cc3)n1)CCC/C2=C\c1ccc(Br)cc1
- inhibition of growth at 10 µM (U-251): 65.2%
- inhibition of growth at 10 µM (SNB-75): < 30%
- inhibition of growth at 10 µM (SNB-19): < 30%
- inhibition of growth at 10 µM [1]: < 30%
- inhibition of growth at 10 µM (SF-268): < 30%
- inhibition of growth at 10 µM (SF-295): < 30%
- inhibition of growth at 10 µM (SW-620): < 30%
- inhibition of growth at 10 µM (COLO 205): < 30%
- inhibition of growth at 10 µM (NCI-H522): 51.6%
- inhibition of growth at 10 µM (NCI-H322M): < 30%
- inhibition of growth at 10 µM (NCI-H23): < 30%
- inhibition of growth at 10 µM (NCI-H226): < 30%
- inhibition of growth at 10 µM (HOP-62): < 30%
- inhibition of growth at 10 µM [2]: < 30%
- inhibition of growth at 10 µM (A549): < 30%
- inhibition of growth at 10 µM (SR): 54.1%
- inhibition of growth at 10 µM (K562): < 30%
- inhibition of growth at 10 µM (MOLT-4): < 30%
- inhibition of growth at 10 µM (CCRF-CEM): < 30%
- IC50 (Dihydrofolate reductase): 16 µM
- inhibition of growth at 10 µM (T47D): < 30%
- inhibition of growth at 10 µM [3]: < 30%
- inhibition of growth at 10 µM (MCF7): 61.4%
- inhibition of growth at 10 µM (MDA-MB-231): < 30%
- inhibition of growth at 10 µM (PC-3): < 30%
- inhibition of growth at 10 µM (TK-10): < 30%
- inhibition of growth at 10 µM [4]: < 30%
- inhibition of growth at 10 µM (CAKI-1): < 30%
- inhibition of growth at 10 µM [5]: < 30%
- inhibition of growth at 10 µM (SK-OV-3): < 30%
- inhibition of growth at 10 µM [6]: < 30%
- inhibition of growth at 10 µM [7]: < 30%
- inhibition of growth at 10 µM [8]: < 30%
- inhibition of growth at 10 µM (IGROV-1): < 30%
- inhibition of growth at 10 µM (UACC-62): < 30%
- inhibition of growth at 10 µM (SK-MEL-28): < 30%
- inhibition of growth at 10 µM (SK-MEL-2): < 30%

SMILES: COc1cc(/C=C2\CCCc3c2nc(C)nc3-c2cc(OC)c(OC)c(OC)c2)cc(OC)c1OC
- inhibition of growth at 10 µM (U-251): 90.2%
- inhibition of growth at 10 µM (SNB-75): 78.1%
- inhibition of growth at 10 µM (SNB-19): 38.8%
- inhibition of growth at 10 µM [1]: 86.5%
- inhibition of growth at 10 µM (SF-268): 78.8%
- inhibition of growth at 10 µM (COLO 205): 80.9%
- inhibition of growth at 10 µM (NCI-H522): 48.2%
- inhibition of growth at 10 µM (NCI-H322M): 58.9%
- inhibition of growth at 10 µM (NCI-H23): 66.1%
- inhibition of growth at 10 µM (NCI-H226): 62.4%
- inhibition of growth at 10 µM (HOP-62): 78%
- inhibition of growth at 10 µM [2]: < 30%
- inhibition of growth at 10 µM (A549): 83.8%
- inhibition of growth at 10 µM (SR): < 30%
- inhibition of growth at 10 µM (K562): 88.9%
- IC50 (Dihydrofolate reductase): 0.5 µM
- GI50 [9]: 1.8 µM
- LC50 [9]: > 100 µM
- TGI [9]: > 100 µM
- GI50 [10]: 0.9 µM
- TGI [10]: 67.3 µM
- CC50 ([10]; read-out: LC50 (the source's name)): 76.2 µM
- GI50 [11]: 1.1 µM
- LC50 [11]: > 100 µM
- TGI [11]: 62.5 µM
- inhibition of growth at 10 µM (T47D): < 30%
- inhibition of growth at 10 µM [3]: 51.4%
- inhibition of growth at 10 µM (MCF7): 77%
- inhibition of growth at 10 µM (MDA-MB-231): 86.9%
- inhibition of growth at 10 µM (PC-3): 57.4%
- inhibition of growth at 10 µM (TK-10): 55.5%
- inhibition of growth at 10 µM [4]: 48.9%
- inhibition of growth at 10 µM (CAKI-1): 88.6%
- inhibition of growth at 10 µM [5]: 77.4%
- inhibition of growth at 10 µM (SK-OV-3): 56.1%
- inhibition of growth at 10 µM [6]: 85.6%
- inhibition of growth at 10 µM [7]: 89.2%
- inhibition of growth at 10 µM [8]: 57.8%
- inhibition of growth at 10 µM (IGROV-1): 69.3%
- inhibition of growth at 10 µM (UACC-62): 91%
- inhibition of growth at 10 µM (SK-MEL-28): 68.1%
- inhibition of growth at 10 µM (SK-MEL-2): 73.4%
